Rows were chosen to be rich in hits. Some 1.5% of all compounds tested hit in one or more screens of this group.
PKA-R2B act = activators of human PKA-R2B complex; AID 504700; activation, % at 11.4 µM; 0.079% of 340,000 active; PKA-R2B holoenzyme dissociation, Cy5-IP20 fluorescence polarization; R2B truncated from residue 108, S112A mutant; 0% DMSO only, 100% 113 µM cGMP; P22694+P31323;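 active = activation above a cutoff set at the mean over all compounds plus 3 SD, cut at about 18% in these data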;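 also: higher means more holoenzyme dissociation and a rise in polarization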
SIRT5 inh = blocks human SIRT5 desuccinylation of peptide | Q9NXA8 | Purified SirT5, succinyl-peptide AMC, trypsin-coupled fluorescence | inhibition, % at 15 µM | 1.1% of 330,000 active; in the data active = inhibition above about 15%
Target sequence (Q9NXA8 whole entry, looked up): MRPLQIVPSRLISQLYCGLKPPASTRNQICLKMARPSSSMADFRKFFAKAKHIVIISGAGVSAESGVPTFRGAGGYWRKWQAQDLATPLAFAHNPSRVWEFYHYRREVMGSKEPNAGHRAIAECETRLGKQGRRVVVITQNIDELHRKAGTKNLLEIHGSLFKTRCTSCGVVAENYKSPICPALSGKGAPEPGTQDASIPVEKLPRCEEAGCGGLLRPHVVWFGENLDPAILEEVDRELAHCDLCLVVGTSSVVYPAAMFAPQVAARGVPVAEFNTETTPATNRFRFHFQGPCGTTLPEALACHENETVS
PKA-R1A activ = activates the PKA-R1A holoenzyme complex | P00514+P68181 | PKA-R1A dissociation, Cy5-IP20 fluorescence polarization; scaled: DMSO 0%, 113 µM cGMP 100% | activation, % at 11.4 µM | 0.083% of 340,000 active | AID 504707;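 active = percent activation above the mean of all tested compounds plus 3 SD, cut at about 19% in these data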;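 also: higher means more PKAc released from R1A so a rise in polarization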
CRFR2-BP antag = antagonists of CRF-binding protein/CRF-R2 receptor complex; inhibition, % at 11.8 µM; HEK293 CRF-R2/CRF-BP, CRF-induced calcium fluorescence; 0.59% of 350,000 active; AID 588475;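 active = inhibition of the ligand-induced calcium signal above about 50% at the single tested concentration, limit read from the data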
S100A4 inh HTS = inhibitors of human S100A4 binding to myosin IIA peptide; P26447; S100A4/TAMRA-MyoIIA peptide fluorescence polarization; inhibition, % at 10.7 µM; 0.14% of 360,000 active;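 active = mean inhibition of at least 70% across replicates, with every replicate also reaching that level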
Target sequence (P26447 whole entry, looked up): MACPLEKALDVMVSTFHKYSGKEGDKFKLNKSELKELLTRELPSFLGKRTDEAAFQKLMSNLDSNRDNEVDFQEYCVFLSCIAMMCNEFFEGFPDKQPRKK
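incubation = readout 5 min after mixing, signal stable up to 60 min | system = S100A4 monomer protein | buffer or medium = HEPES pH 7.2 with CaCl2, KCl, NaCl, DTT, Triton | benchmarks = neutral control DMSO, positive control TFP | also added = fluorescent myosin IIA peptide, 5 nM | compound dosing = one concentration per compound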
The depositor's hits bear a star.

`CC=Cc1ccc2n(c1=O)C[C@@H]1N[C@H]2[C@H](C(=O)NC2CCCCC2)[C@H]1CO` (mixture of isomers) gave SIRT5 inh -8 and S100A4 inh HTS 81*.
CC(=O)c1ccc(N2CCN(C(=O)CCS(=O)(=O)c3ccc4c(c3)CCN4C(C)=O)CC2)cc1 was read as PKA-R2B act -9, SIRT5 inh 4, PKA-R1A activ 5, CRFR2-BP antag 80* and S100A4 inh HTS 3.
Screening CC(=O)Oc1ccc(-n2c(=O)c3ccccc3c3ccccc3c2=O)cc1 returned PKA-R2B act 8, SIRT5 inh 2, PKA-R1A activ -20, CRFR2-BP antag 32 and S100A4 inh HTS -9.
For CCNC(=O)[C@H]1[C@H](CO)[C@H]2Cn3c(ccc(-c4ccc(F)cc4)c3=O)[C@@H]1N2C the results were SIRT5 inh -1 and S100A4 inh HTS 138*.
Screening CCC(=O)N1[C@@H]2c3ccc(-c4ccncc4)c(=O)n3C[C@H]1[C@H](CO)[C@H]2C(=O)NC1Cc2ccccc2C1 returned SIRT5 inh -65 and S100A4 inh HTS 154*.
`Cc1ccc(C(=O)N(C)CC(=O)Nc2ccc(Cl)c(C(F)(F)F)c2)cc1S(=O)(=O)N1CCCCC1` gave PKA-R2B act 2, SIRT5 inh 19*, PKA-R1A activ 8, CRFR2-BP antag -6 and S100A4 inh HTS 4.
For c1ccc(CN2CCC(N3CCC(N4CCCCCC4)CC3)CC2)cc1 the results were PKA-R2B act -3, SIRT5 inh 32*, PKA-R1A activ 4, CRFR2-BP antag 7 and S100A4 inh HTS 1.
`CC(=O)N1CCCCN2[C@@H](CO)[C@H](c3ccc(-c4cccc(C(=O)N(C)C)c4)cc3)[C@@H]2C1` gave SIRT5 inh -2 and S100A4 inh HTS 102*.
Screening COc1cccc2c1C(=O)c1c(O)c3c(c(O)c1C2=O)CC(O)(C(C)=O)CC3OC1CC(N(C)C)C(O)C(C)O1 (stereo not drawn) returned PKA-R2B act -9, SIRT5 inh -1, PKA-R1A activ -3, CRFR2-BP antag -50 and S100A4 inh HTS active.
CC1(C)CC(=O)C2=C(C1)Nc1ccccc1NC2 was read as PKA-R2B act -16, SIRT5 inh -3, PKA-R1A activ -11, CRFR2-BP antag -21 and S100A4 inh HTS 0.
O=C(C[C@H]1C[C@H]2c3cc(NC(=O)c4cccnc4)ccc3O[C@H]2[C@H](CO)O1)NCc1ccncc1 was read as SIRT5 inh -1 and S100A4 inh HTS -1.
For C[C@@H]1CCCCO[C@@H](CN(C)Cc2ccc(C(=O)O)cc2)[C@H](C)CN([C@@H](C)CO)C(=O)c2cc(NC(=O)Nc3ccc(F)cc3)ccc2O1 the results were SIRT5 inh -3 and S100A4 inh HTS 2.
`CC(C)CC#Cc1ccc2c(c1)O[C@@H](CN(C)Cc1ccccc1F)[C@H](C)CN([C@@H](C)CO)S2(=O)=O` gave SIRT5 inh 1 and S100A4 inh HTS 0.
Screening Clc1ccc(Cl)c(OCCN2CCOCC2)c1 returned PKA-R2B act -3, PKA-R1A activ 0 and CRFR2-BP antag 0.
For C[C@@H]1CN([C@H](C)CO)C(=O)c2cccc(NC(=O)C3CC3)c2O[C@H]1CN(C)Cc1ccncc1 the results were SIRT5 inh 2 and S100A4 inh HTS 8.
For CC(C)(C)c1ccc(-c2nc(N)nc(N)n2)cc1 the results were SIRT5 inh -3, CRFR2-BP antag 1 and S100A4 inh HTS 5.
`COCCNC(=O)c1cc2c(c(-c3cccc(-c4cccc(F)c4)c3)n1)[C@H](CCO)N(S(=O)C(C)(C)C)C2` (stereo partly drawn) gave SIRT5 inh 36* and S100A4 inh HTS -14.
For Cc1c(N=Nc2c(-c3ccc([N+](=O)[O-])cc3)[nH]n(C(N)=S)c2=O)cccc1[N+](=O)[O-] the results were PKA-R2B act -6, SIRT5 inh -3, PKA-R1A activ 0, CRFR2-BP antag 66* and S100A4 inh HTS -5.
O=C(N[C@@H]1CC[C@H](CCNS(=O)(=O)Cc2ccccc2)O[C@H]1CO)c1ccc2c(c1)OCO2 was read as SIRT5 inh 0 and S100A4 inh HTS 19.
`O=C(NCc1ccc(F)cc1)[C@H]1[C@H](CO)[C@H]2Cn3c(cccc3=O)[C@@H]1N2CC1CCCC1` gave SIRT5 inh 1 and S100A4 inh HTS 7.
Screening CN1C(=O)c2cc(NC(=O)C3CCCC3)ccc2OC[C@H]2O[C@@H](CC(=O)NCC(F)(F)F)CC[C@@H]21 returned SIRT5 inh 1 and S100A4 inh HTS 8.
O=C(N/N=C/c1ccccc1O)NC12CC3CC(CC(C3)C1)C2 was read as PKA-R2B act -22, SIRT5 inh -1, PKA-R1A activ -7, CRFR2-BP antag -4 and S100A4 inh HTS -3.
Screening COc1ccc(Nc2c3c(nc4ccc(C)cc24)CCC3)cc1 returned PKA-R2B act 3, SIRT5 inh 25*, PKA-R1A activ 4, CRFR2-BP antag -8 and S100A4 inh HTS -3.
Screening CN(C)CCN(Cc1cccs1)S(=O)(=O)c1csc(C(N)=O)c1 returned PKA-R2B act -7, SIRT5 inh 33*, PKA-R1A activ -5, CRFR2-BP antag 9 and S100A4 inh HTS -5.
`CCC(=O)Nc1ccc2c(c1)OC[C@@H](C)N(C(=O)COC)C[C@@H](C)[C@@H](OC)CN(C)C2=O` gave SIRT5 inh 6 and S100A4 inh HTS 13.
`Cc1ccc(-c2ccc(/C=C3/NC(=O)NC3=O)o2)cc1[N+](=O)[O-]` gave PKA-R2B act 10, SIRT5 inh 1, PKA-R1A activ 8, CRFR2-BP antag -68 and S100A4 inh HTS -18.
`CCOc1ccc(C(=O)NCCc2cnc[nH]2)cc1` gave PKA-R2B act -10, SIRT5 inh -3, PKA-R1A activ -9, CRFR2-BP antag 2 and S100A4 inh HTS 0.
Cc1cccc(NC(=O)Cn2nnc(-c3cccs3)n2)c1C was read as PKA-R2B act 6, SIRT5 inh 25*, PKA-R1A activ -5, CRFR2-BP antag 6 and S100A4 inh HTS -3.
`C[C@H](O)C#Cc1ccc2c(c1)O[C@@H](CN(C)Cc1ccc(-c3ccccc3)cc1)[C@@H](C)CN([C@H](C)CO)S2(=O)=O` gave SIRT5 inh 23* and S100A4 inh HTS -14.
For O=C(O)CSc1cc(C(=O)c2ccccc2O)cn2c(=O)c3c4c(sc3nc12)CCCC4 the results were PKA-R2B act 3, SIRT5 inh 37*, PKA-R1A activ -9, CRFR2-BP antag 5 and S100A4 inh HTS -7.
CC(C)(C)C(=O)/C(=C/c1ccc(Cl)cc1)n1cncn1 was read as PKA-R2B act 7, SIRT5 inh -3, PKA-R1A activ -3, CRFR2-BP antag 55* and S100A4 inh HTS 3.
`Cc1noc(C)c1S(=O)(=O)Nc1ccc2c(c1)C(=O)N([C@@H](C)CO)C[C@H](C)[C@H](CN(C)C(=O)C1CCCCC1)OCCCC[C@H](C)O2` gave SIRT5 inh -2 and S100A4 inh HTS 1.
`COc1ccccc1OCC(=O)NCC1CCCN(C(=O)c2ccccc2SC)C1` (stereo not drawn) gave PKA-R2B act -2, SIRT5 inh -5, PKA-R1A activ -2, CRFR2-BP antag 12 and S100A4 inh HTS 1.
C[C@H](CO)N1C[C@H](C)[C@H](CN(C)CC2CC2)Oc2ncc(C#CC3(O)CCCC3)cc2C1=O was read as SIRT5 inh 18* and S100A4 inh HTS -17.
